Laboratory results: PubChem BioAssay
Calls of active or inactive are those of the source.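 The calls were made as follows, unless noted: active = inhibition of the reporter signal at or above 50%; inactive = inhibition below 50%.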

How the values were obtained:
[1] = inhibitors of TNFa-induced NFkB p65 translocation, primary screen, imaging, HUVEC, MLSMR starter and 10KST1 sets (AID 438;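 active = inhibition above 20% together with a positive visual image hit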;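 also: compound added about 3h40 before a 20 min TNFalpha stimulation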;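 as to inhibition: signal is the nuclear over cytoplasmic p65 intensity ratio per well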); conditions: HUVEC TNFa-induced p65 nuclear translocation; cell count: measured here: nuclei count (cytotoxicity indicator), at 2.08 µM; inhibition: at 2 µM, stronger effect = higher value, 0% TNFa-plus-vehicle, 100% no-TNFa wells
[2] = inhibitors of mutant huntingtin aggregation, primary screen, imaging, exon1htt(103Q)mCFP cells, high-content imaging (AID 483;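 active = visual image review flags a hit and inhibition of aggregation exceeds 20%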;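 also: compound exposure lasted 3 days before fixation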;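 as to nuclei count: percent of the per-plate median nuclei count of sample wells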); conditions: exon1htt(103Q)mCFP cell line, aggregate imaging, at 2 µM; inhibition of aggregation: stronger effect = higher value; nuclei count: measured here: cell count, toxicity
[3] = inhibitors of E-selectin induction by TNFa, primary screen, imaging, HUVEC, immunofluorescence, MLSMR starter and 10KST1 sets (AID 487;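 active = visually confirmed hit in the image check and inhibition above 20%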;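 as to inhibition: signal is fraction of cell area covered by stained E-selectin grains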;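 as to nuclei count: 100% = median nuclei count of all wells on the same plate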); conditions: HUVEC TNFalpha-induced E-selectin immunofluorescence imaging, at 2 µM; inhibition: stronger effect = higher value; nuclei count: measured here: cell number, toxicity
[4] = biological target: Voltage-gated potassium channel subunit beta-2 (Rattus norvegicus) (UniProt P62483); experiment: KvBeta enzyme negative modulators, primary screen, biochemical, NADPH fluorescence (AID 622;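 active = fluorescence slope higher than the sample average by over 3 SD, cut at about -0.22 in these data, passing the limit was not always enough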;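 also: slope of raw intensity against log time taken from 70 to 1610 s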); conditions: recombinant KvBeta, 4-cyanobenzaldehyde reduction, at 10 µM, stronger effect = higher value
[5] = biological target: Voltage-gated potassium channel subunit beta-2 (Rattus norvegicus) (UniProt P62483); experiment: KvBeta positive modulators, primary screen, biochemical, NADPH fluorescence (AID 623;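 active = NADPH fluorescence slope more negative than the mean of all samples by about 3 SD, 99.7% confidence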;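 also: fluorescence intensity change per second fitted from 20 to 320 s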); conditions: Recombinant KvBeta, NADPH fluorescence decrease slope, 10 min; at 10 µM; stronger effect = lower value
[6] = biological target: Muscarinic acetylcholine receptor M4 (Homo sapiens) (UniProt P08173); experiment: compounds altering M4/GIRK thallium flux, either direction, primary screen, M4 allosteric agonist project, cell-based, HEK293 M4/GIRK, BTC-AM (AID 625;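 active = fluorescence slope after compound addition differing from the mean of all tested samples at 99.7% confidence, mostly higher but some lower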;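 also: thallium influx through GIRK channels coupled to M4 in HEK293 cells with BTC-AM dye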); conditions: at 10 µM, actives lie on both sides
Summary of the method: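 Material: HEK293 cells with M4 receptor and GIRK channels; Times: cells overnight at 37 °C, BTC-AM loading 1 h, reads 2 min total; Technique: kinetic BTC-AM fluorescence sampled at 1 Hz, 10 s pre-addition baseline; Read-out basis: slope over 15–24 s of trace normalized to starting intensity; Controls: carbachol positive, DMSO negative.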

[7] = inhibitors of Sendai virus-induced IRF3 signaling, primary screen, TLR/RLR signaling modifier project, cell-based, Sendai virus stimulus, luciferase, 10K MLSCN set (AID 602276;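 active = inhibition at or above 50% at 10 µM; inactive = inhibition below 50%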;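 also: firefly luciferase from ISG56 promoter only with Renilla not read in this screen; 0% = Sendai virus plus DMSO and 100% = medium plus DMSO without virus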); conditions: HEK293 RL24 IRF3 luciferase reporter, at 10 µM, stronger effect = higher value
[8] = inhibitors of poly I:C-induced TLR3 signaling, primary screen, cell-based, poly I:C stimulus, luciferase, 10K MLSCN set (AID 602277); conditions: HEK293-TLR3 RL24 IRF3 luciferase reporter, at 10 µM, stronger effect = higher value

Sequence of Muscarinic acetylcholine receptor M4 (Homo sapiens) (P08173 whole entry, looked up): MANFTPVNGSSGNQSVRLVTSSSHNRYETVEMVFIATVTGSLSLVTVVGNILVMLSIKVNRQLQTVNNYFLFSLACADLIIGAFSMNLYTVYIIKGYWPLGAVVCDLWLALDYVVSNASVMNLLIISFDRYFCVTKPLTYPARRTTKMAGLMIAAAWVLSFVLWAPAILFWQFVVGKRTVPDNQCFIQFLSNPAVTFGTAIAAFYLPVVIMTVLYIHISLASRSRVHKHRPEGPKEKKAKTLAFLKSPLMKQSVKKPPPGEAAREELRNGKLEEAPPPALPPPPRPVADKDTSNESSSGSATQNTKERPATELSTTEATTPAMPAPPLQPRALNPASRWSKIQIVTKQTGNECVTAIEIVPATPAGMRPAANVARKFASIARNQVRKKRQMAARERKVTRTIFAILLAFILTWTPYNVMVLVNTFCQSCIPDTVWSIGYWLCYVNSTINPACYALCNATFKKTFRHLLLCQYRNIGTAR
Sequence of Voltage-gated potassium channel subunit beta-2 (Rattus norvegicus) (P62483 whole entry, looked up): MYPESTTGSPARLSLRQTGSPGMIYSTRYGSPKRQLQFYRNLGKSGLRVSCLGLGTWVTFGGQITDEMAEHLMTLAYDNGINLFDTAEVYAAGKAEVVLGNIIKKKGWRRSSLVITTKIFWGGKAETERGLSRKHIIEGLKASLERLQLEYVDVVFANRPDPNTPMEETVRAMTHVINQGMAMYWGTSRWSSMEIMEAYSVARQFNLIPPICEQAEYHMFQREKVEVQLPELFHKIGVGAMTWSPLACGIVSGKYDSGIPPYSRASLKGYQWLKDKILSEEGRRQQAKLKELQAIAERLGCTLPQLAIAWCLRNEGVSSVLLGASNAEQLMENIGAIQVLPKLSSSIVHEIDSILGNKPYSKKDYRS

With `C=CCn1cc(C(=O)NCCOC)c(=O)c2cc(S(=O)(=O)N(CC)CC)ccc21` the cell count [1] was 580, the inhibition [1] was -15.8% (inactive) and the inhibition of aggregation [2] was 7.1% (inactive). For the same compound, the nuclei count [2] was 81.2%, the inhibition [3] was -11.3% (inactive) and the nuclei count [3] was 115%. For the same compound, the fluorescence slope [4] was -0.607 (inactive), the NADPH fluorescence slope [5] was 1.4e-05 (inactive) and the fluorescence slope [6] was 0.00635 (inactive). The inhibition [7] was 7.34% (inactive) and the inhibition [8] was 17.4% (inactive).
For `COc1cc(S(=O)(=O)N2CCOCC2)ccc1NC(=O)COC(=O)c1ccccn1`, the cell count [1] was 621, the inhibition [1] was 11.9% (inactive) and the inhibition of aggregation [2] was -7.1% (inactive). The nuclei count [2] was 126%, the inhibition [3] was -45.4% (inactive) and the nuclei count [3] was 101%. The fluorescence slope [4] was -0.542 (inactive), the NADPH fluorescence slope [5] was -2.5e-05 (inactive) and the fluorescence slope [6] was 0.00554 (inactive). The inhibition [7] was 11.7% (inactive) and the inhibition [8] was 20.5% (inactive).
With `CCCCSc1nc2c(cnn2-c2ccc(Cl)cc2)c(=O)[nH]1` the cell count [1] was 233, the inhibition [1] was -0.3% (inactive) and the inhibition of aggregation [2] was 6.5% (inactive). The nuclei count [2] was 103%, the inhibition [3] was -23.4% (inactive) and the nuclei count [3] was 111%. The fluorescence slope [4] was -0.426 (inactive), the NADPH fluorescence slope [5] was -9.3e-05 (inactive) and the fluorescence slope [6] was 0.00579 (inactive). For the same compound, the inhibition [7] was 16.7% (inactive) and the inhibition [8] was 16.6% (inactive).
With `NC(=O)C1CCN(CC(=O)N2c3ccccc3CCc3ccccc32)CC1` the cell count [1] was 409, the inhibition [1] was -16.8% (inactive) and the inhibition of aggregation [2] was -2.8% (inactive). For the same compound, the nuclei count [2] was 107%, the inhibition [3] was -20.9% (inactive) and the nuclei count [3] was 154%. For the same compound, the fluorescence slope [4] was -0.587 (inactive), the NADPH fluorescence slope [5] was -5.7e-05 (inactive) and the fluorescence slope [6] was 0.00441 (inactive). For the same compound, the inhibition [7] was 15.6% (inactive) and the inhibition [8] was 23.9% (inactive).
With `C=CS(=O)(=O)c1ccc(Oc2ccc(S(=O)(=O)C=C)cc2)cc1` the cell count [1] was 378, the inhibition [1] was 70.2% (active) and the inhibition of aggregation [2] was -3.2% (inactive). For the same compound, the nuclei count [2] was 80.8%, the inhibition [3] was 104% (active) and the nuclei count [3] was 121%. For the same compound, the fluorescence slope [4] was -0.5 (inactive), the NADPH fluorescence slope [5] was -2.6e-05 (inactive) and the fluorescence slope [6] was 0.00487 (inactive). For the same compound, the inhibition [7] was 14.1% (inactive) and the inhibition [8] was 98.2% (active).
With `CCN(CC)C(=O)c1sc(NC(=O)c2ccco2)c(C#N)c1C` the cell count [1] was 752, the inhibition [1] was -1.3% (inactive) and the inhibition of aggregation [2] was -26% (inactive). For the same compound, the nuclei count [2] was 118%, the inhibition [3] was 1.3% (inactive) and the nuclei count [3] was 117%. The fluorescence slope [4] was -0.586 (inactive), the NADPH fluorescence slope [5] was 1.3e-05 (inactive) and the fluorescence slope [6] was 0.00573 (inactive). The inhibition [7] was 11.4% (inactive) and the inhibition [8] was 13.3% (inactive).
With `COc1cc(C2=NOC(C(=O)NCc3ccc(F)cc3)C2)cc(OC)c1OC` (configuration not stated) the cell count [1] was 774, the inhibition [1] was 13.6% (inactive) and the inhibition of aggregation [2] was -195% (inactive). For the same compound, the nuclei count [2] was 2.2%, the inhibition [3] was -308% (inactive) and the nuclei count [3] was 103%. For the same compound, the fluorescence slope [4] was -0.462 (inactive), the NADPH fluorescence slope [5] was 4.9e-05 (inactive) and the fluorescence slope [6] was 0.00672 (inactive). For the same compound, the inhibition [7] was 36.9% (inactive) and the inhibition [8] was 85.8% (active).
